In ChEMBL document CHEMBL1122292, “Aza analogues of lucanthone: synthesis and antitumor and bactericidal properties” (J Med Chem, 1983) one finds Antibiotic activity data, which are given here for one molecule.

What all share (assay type): functional, organism-based
The test system of assay [1] is Staphylococcus aureus. Put plainly: In vitro antibiotic activity against Staphylococcus aureus ATCC 6358P at 3.6E-8 mol dose; +/- symbol indicates slightly positive result. The gist of the method:
(§1)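 Compounds were dissolved in ethyl alcohol at 3–5 × 10⁻⁶ mol/mL. Aliquots of 5, 10 or 20 μL were applied to 6-mm filter disks and dried under a light nitrogen stream. The disks were laid on an agar overlay inoculated with the test organism and incubated at 37 °C for 24 h. Inhibition-zone diameters were then measured.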

Assay [2] has as its system Staphylococcus aureus. Put plainly: In vitro antibiotic activity against Staphylococcus aureus ATCC 6358P at 7.2E-8 mol dose; +/- symbol indicates slightly positive result. The gist of the method: as §1
Another assay relates to Bacillus subtilis. As to the kind of experiment: In vitro antibiotic activity against Bacillus subtilis ATCC 6633 at 1.8E-8 mol dose; - symbol indicates negative result. The gist of the method: as §1
The subject of assay [3] is Candida albicans. As to the kind of experiment: In vitro antibiotic activity against Candida albicans at 7.2E-8 mol dose; - symbol indicates negative result. The gist of the method: as §1
Assay [4] deals with Candida albicans. As to the kind of experiment: In vitro antibiotic activity against Candida albicans at 3.6E-8 mol dose; - symbol indicates negative result. Put shortly:
as §1

In a further assay the test system is Escherichia coli. As to the kind of experiment: In vitro antibiotic activity against Escherichia coli ATCC 10536 at 7.2E-8 mol dose; ++ symbol indicates slight constraint, transient positive result. Put shortly:
as §1

For assay [5], the system named is Candida albicans. As to the kind of experiment: In vitro antibiotic activity against Candida albicans at 1.8E-8 mol dose; - symbol indicates negative result. The gist of the method:
as §1

Assay [6] relates to Staphylococcus aureus. As to the kind of experiment: In vitro antibiotic activity against Staphylococcus aureus ATCC 6358P at 1.8E-8 mol dose; +/- symbol indicates slightly positive result. Put shortly:
as §1

`CCN(CC)CCCNc1nc(C)cc2nc3ccccc3c(O)c12`: the Antibiotic activity result with Staphylococcus aureus [1] is “+/-”; in the assay with Staphylococcus aureus [2], “+/-”; with Bacillus subtilis it was “Negative result”; in the assay with Candida albicans [3], “Negative result”; in the assay on Candida albicans [4], “Negative result”; in the assay with Escherichia coli it was “slight constraint, transient positive result”. Besides, the results for the Antibiotic activity result in the assay on Candida albicans [5] and with Staphylococcus aureus [6] were “Negative result” and “+/-”, respectively.
